Screening data as filed in PubChem BioAssay.
Compounds with a hit are over-represented: about 1.9% of the library has one in this group of screens.
APJ agonist – agonists of human APJ apelin receptor; AID 2520; hit rate 0.11% among 330,000; CHO-K1 APJ PathHunter beta-arrestin, luminescence; 0% DMSO wells, 100% apelin; P35414; activation, % at 20 µM;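 active = activation more than six SD over the plate average, tested at 20 µM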;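 note: 0% = DMSO alone and 100% = apelin-13 at 10 nM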
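Assay system: CHO-K1 cells stably expressing ProLink-tagged human APJ and arrestin–beta-gal acceptor. Compound dosing: 20 µM single point, 1% DMSO. Times: 16-18 h seeding, 90 min dark compound exposure, 60 min detection. Detection: beta-gal luminescence. Evaluation: APJ–arrestin association signal. Controls: negative DMSO alone, positive Apelin-13 at 10 nM.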
APJ antagonist – blocks the human apelin receptor APJ; CHO-K1 APJ beta-arrestin complementation, luminescence; P35414; hit rate 0.32% among 330,000; inhibition, % at 20 µM;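 active = inhibition above about 40% at 20 µM, limit read from the data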;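 note: cells challenged with 10 nM apelin-13 agonist together with compound; plate controls were apelin-13 plus DMSO wells for no effect and DMSO wells lacking apelin-13 for full effect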
CXCR6 block – blocks human CXCR6 beta-arrestin recruitment; O00574; CHO-K1 PathHunter CXCR6 beta-arrestin, luminescence; inhibition, % at 20 µM; hit rate 0.36% among 360,000; in the data active = inhibition above about 34%, passing the limit was not always enough;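 note: antagonist mode with CXCL16 agonist at 10 nM final; 0% = 10 nM CXCL16 with DMSO and 100% = unstimulated wells without agonist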
H9c2 TAG inh – reduces triacylglycerol accumulation in H9c2 cells. inhibition, % at 12.5 µM. AID 651582. hit rate 0.66% among 230,000. Nile Red lipid (TAG) fluorescence; cells loaded with 200 µM oleic acid;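 active = pattern-corrected inhibition of lipid staining of at least 50% with the nuclear-stain viability signal not falling by more than 50%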;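 note: 0% = DMSO wells and 100% = triacsin C control wells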
EBI2 block – EBI2 (human) antagonism | P32249 | EBI2 beta-arrestin recruitment, luminescence, 7a,25-OHC stimulated | inhibition, % at 5 µM | hit rate 0.81% among 360,000; in the data active = inhibition above about 38%;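 note: enzyme fragment complementation signal reports receptor beta-arrestin coupling in cells; 0% = agonist plus DMSO wells and 100% = wells without agonist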
CCR6 antagonist – CCR6 (human) receptor antagonism. hit rate 0.49% among 340,000. P51684. AID 493098. CHO-K1 CCR6 PathHunter beta-arrestin, luminescence, CCL20-stimulated. inhibition, % at 20 µM;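 active = compounds whose inhibition of the agonist-driven luminescence signal at 20 µM reaches about 50%, limit read from the data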;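 note: cells stimulated with CCL20 at 14 nM final; plate controls were DMSO with CCL20 for no effect and DMSO without agonist for full effect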
Target sequence (P51684 whole entry, looked up): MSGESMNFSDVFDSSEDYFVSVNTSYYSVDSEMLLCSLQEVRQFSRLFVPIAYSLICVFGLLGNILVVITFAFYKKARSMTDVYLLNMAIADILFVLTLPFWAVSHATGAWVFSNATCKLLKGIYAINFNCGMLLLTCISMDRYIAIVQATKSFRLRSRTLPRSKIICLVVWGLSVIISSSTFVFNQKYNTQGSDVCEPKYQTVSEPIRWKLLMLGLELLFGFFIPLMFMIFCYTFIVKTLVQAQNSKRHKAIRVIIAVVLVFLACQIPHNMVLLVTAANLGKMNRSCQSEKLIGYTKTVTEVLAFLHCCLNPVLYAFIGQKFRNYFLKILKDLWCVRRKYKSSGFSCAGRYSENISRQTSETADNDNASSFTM
APJ antag conf – confirmation of human APJ apelin receptor antagonists; shares compounds with APJ antagonist; APJ beta-arrestin recruitment, luminescence, antagonist mode; inhibition, % at 20 µM; hit rate 66% among 950; in the data active = inhibition above about 50%
* hit, by the source's call; nt = no result shown.

SMILES	APJ agonist	APJ antagonist	CXCR6 block	H9c2 TAG inh	EBI2 block	CCR6 antagonist	APJ antag conf
CCCC[C@@H]1C=C(C(=O)O)[C@H](c2ccc(Br)cc2)N1S(=O)(=O)c1ccc(C)cc1	-2	3	8	6	5	2	nt
O=C(NCc1ccc2c(c1)OCO2)C(=O)NCC1OCCCN1S(=O)(=O)c1ccccc1 (centres undefined)	nt	nt	0	9	-5	nt	nt
N#C/C(=N/Nc1ccccc1[N+](=O)[O-])C(N)=S	-9	40*	18	7	-3	36	105*
COc1cc(/C=N/NC(=O)c2cccc(NC(=O)c3ccccc3C)c2)ccc1O	0	10	6	nt	-8	-1	nt
CC(C(=O)NCc1ccco1)n1ccc2cc(S(=O)(=O)N3CCCCC3)ccc21 (centres undefined)	-1	13	1	nt	-4	15	nt
COc1ccc(-c2csc(NC(=S)NC(=O)c3ccccc3)n2)cc1Br	-7	23	8	-2	7	12	nt
C=C(C)C1Cc2c(C)nn(-c3ccccc3)c2C1 (centres undefined)	-3	13	-6	nt	-10	25	nt
CCOc1ccc(C(=O)NC(=S)Nc2cccnc2)cc1[N+](=O)[O-]	-5	43*	17	-2	-10	34	43
COc1ccc2cc(C(=O)/C=C/c3cc(OC)c(O)c(OC)c3)ccc2c1	0	1	16	nt	30	29	nt
CCc1noc(C)c1C(=O)NC1CC(C)(C)Cc2c1cnn2-c1ccccc1 (centres undefined)	-7	41*	8	3	-2	nt	25
Cc1c(NC(=O)CN2C(=O)NC3(CCC(C)CC3)C2=O)c(=O)n(-c2ccccc2)n1C (centres undefined)	-3	-6	-11	-2	-8	-11	nt
O=S(=O)(Nc1cccc2cccnc12)c1ccc(S(=O)(=O)N2CCCC2)cc1	-17	68*	34	nt	12	45	48
COc1ccc(CN2CCC(=O)N([C@H](CO)Cc3ccccc3)CC2)cc1OC	-5	3	0	9	2	5	nt
C=CCOc1cccc(C(=O)N2CCCC(CCC(=O)NCc3ccccc3F)C2)c1 (centres undefined)	3	16	-1	-2	4	-1	nt
Cc1ccc(C)c(NC(=S)N/N=C2/CCCCc3ccccc32)c1	-10	47*	27	nt	30	34	84*
Cc1ccc(C)c2nc3sc(C(=O)N4CCCc5ccccc54)c(N)c3cc12	-17	59*	38	nt	75*	47	58*
Cc1ccc(NCCC(=O)c2ccccc2)cc1Cl	-1	-10	0	2	8	5	nt
O=C(CNc1ccc(Br)cc1)c1ccc(Br)s1	-16	66*	41*	nt	38	66*	108*
O=C(O)COc1ccccc1/C=C1\C(=O)Nc2ccc(Br)cc21	-4	5	9	nt	8	12	nt
CCOC(=O)CSC1=NC(=O)/C(=C/c2ccc(Br)cc2)S1	-5	13	22	-4	-3	59*	nt
O=C1NC(=S)N/C1=C/c1cccc([N+](=O)[O-])c1O	-11	43*	44*	nt	6	46	79*
COc1ccc(CNC(=O)O[C@H]2C[C@@H]3C(=O)N(c4ccccc4)C(=O)[C@@H]3[C@@H]3CN(S(=O)(=O)c4ccc(C)cc4)C[C@]23O)cc1OC	nt	nt	0	0	-6	nt	nt
Nc1nc2ccc(Cl)cc2cc1C(=O)NCc1ccc(Oc2ccccc2)cc1	nt	nt	-12	nt	-14	nt	nt
O=C(C1CCN(S(=O)(=O)c2cnc[nH]2)CC1)N1CCn2c1nc1ccccc12	-14	61*	56*	nt	35	67*	101*
O=C(c1nnsc1S(=O)(=O)c1ccc(Cl)cc1)N1CCOCC1	-1	7	15	42	-31	4	nt
SMILES	APJ agonist	APJ antagonist	CXCR6 block	H9c2 TAG inh	EBI2 block	CCR6 antagonist	APJ antag conf
COc1ccc(N2CCN(C(=O)c3oc4ccccc4c3C)CC2)cc1	-1	2	0	-8	21	1	nt
c1cncc(CNCc2ccco2)c1	nt	nt	0	nt	1	2	nt
CCOC(=O)C1=C(C)NC(=O)NC1c1c(C)nn(-c2ccccc2)c1Cl (centres undefined)	1	44*	1	-6	-7	3	14
O=C(CSc1nnc(SCc2ccccc2)s1)N/N=C/c1ccc(Cl)cc1Cl	-3	-10	2	nt	31	-5	nt
COc1ccc(NC(=O)/C(Cl)=C(/Cl)S(=O)Cc2ccccc2Cl)cn1 (centres undefined)	-6	79*	nt	nt	nt	96*	104*
Cc1ccc2cccc(NS(=O)(=O)c3ccccc3)c2n1	-20	63*	nt	nt	nt	39	57*
CCCCNC(=O)C1(C)CCN1C(=O)c1cccnc1Oc1ccccc1 (centres undefined)	nt	nt	0	-2	3	nt	nt
Cc1ccc(OCC(=O)N2CCN(S(C)(=O)=O)CC2)cc1	0	-4	-15	13	-1	5	nt
CCN(CC)c1ccc2nc3ccc(N)cc3[n+](-c3ccccc3)c2c1	-10	45*	40	31	11	59*	96*
Cc1nsc(Nc2ccc([N+](=O)[O-])cc2)c1C#N	-8	71*	50*	1	23	56*	88*
CCc1ccc(OCC(=O)Nc2ccncc2)cc1	0	10	7	-9	-6	7	nt
Brc1ccc(N=Nc2ccc3ccccc3n2)cc1	-13	49*	16	-26	43	31	54*
Cc1cccc2c1NC(=O)C2=Nc1ccc(Cl)cc1	-14	63*	32	-5	9	76*	94*
CC(=O)c1cccc(NC(=O)Cn2cnc(S(=O)(=O)N3CCC(C)CC3)c2)c1	-3	42*	-9	nt	9	-3	23
CCOC(=O)c1c(C)nc2sc(C(=O)Nc3ccc(C(C)=O)cc3)c(N)c2c1-c1ccc(OC)cc1	-10	51*	0	24	7	4	17
Cc1ccc(NC(=S)NNc2ncc(C(F)(F)F)cc2Cl)c(C)c1	-10	53*	65*	-5	24	81*	49
CCN1CCN(CC(O)COc2ccc3c(c2)CCC3)CC1 (centres undefined)	-2	6	-1	-7	-5	-6	nt
COc1cc(NS(=O)(=O)c2ccc(NC(=S)NC(=O)C3CCCC3)cc2)nc(OC)n1	-2	50*	5	nt	-3	-3	87*
CN(Cc1c(O)ccc2c1oc(=O)c1ccccc12)C1CCCCC1	0	47*	21	nt	10	26	40
